Experimental findings from ChEMBL document CHEMBL4257478, “Design, synthesis and evaluation of (R)-3-(7-(methyl(7H-pyrrolo[2,3-d]pyrimidin-4-yl)amino)-5-azaspiro[2.4]heptan-5-yl)-3-oxopropanenitrile as a JAK1-selective inhibitor” (Medchemcomm, 2018) are described below.

Data set [1] deals with Rattus norvegicus. As to the kind of experiment: AUC (0 to t) in Sprague-Dawley rat at 5 mg/kg, iv after 0.08 to 24 hrs by LC-MS/MS method. The format is ADME, organism-based. Set-up: time upper 24 hr, time lower 0.08 hr, dose 5 mg/kg, route intravenous. Conditions: in vivo. In outline: (§1)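 Male Sprague Dawley rats, 7-8 weeks old, n=4 per group. IV dose 5 mg/kg free base in 10% ethanol/90% PEG400; oral dose 10 mg/kg as corn oil suspension after 16 h fast. Blood taken 0.08-24 h (IV) or 0.25-24 h (PO). Plasma diluted in acetonitrile with internal standard, analysed by LC-MS/MS, parameters by non-compartmental analysis.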

Data set [2] in a line: MRT in Sprague-Dawley rat at 5 mg/kg, iv after 0.08 to 24 hrs by LC-MS/MS method. It is filed as ADME, organism-based. Particulars: in vivo. In outline:
as §1

Data set [3] deals with Rattus norvegicus. The data set can be described thus: AUC (0 to t) in Sprague-Dawley rat at 10 mg/kg, po after 0.25 to 24 hrs by LC-MS/MS method. It is filed as ADME, organism-based. Set-up: time lower 0.25 hr, dose 10 mg/kg, time upper 24 hr, route oral. Particulars: in vivo. Summed up: as §1
For data set [4], the target named is Voltage-gated inwardly rectifying potassium channel KCNH2 (Homo sapiens, UniProt Q12809). The data set can be described thus: Inhibition of human ERG expressed in HEK293 cells after 5 mins by automated planar patch clamp method. It is filed as cell-based. For orientation: The patch-clamp technique gives a direct electrical read-out from membranes.
Data set [5] in a line: Cmax in Sprague-Dawley rat at 10 mg/kg, po after 0.25 to 24 hrs by LC-MS/MS method. It is filed as ADME, organism-based. Set-up: dose 10 mg/kg, route oral. Conditions: in vivo. In outline: as §1
Data set [6] deals with T1, Tyrosine-protein kinase JAK2 (Homo sapiens, UniProt O60674). As to the kind of experiment: Inhibition of human JAK2 at 10 uM using KTFCGTPEYLAPEVRREPRILSEEEQEMFRDFDYIADWC as substrate after 40 mins in presence of [gamma-33P-ATP] by scintillation counting method relative to control.
A short description of data set [7]: MRT in Sprague-Dawley rat at 10 mg/kg, po after 0.25 to 24 hrs by LC-MS/MS method. It is filed as ADME, organism-based. Particulars: in vivo. Summed up: as §1
Data set [8] in a line: Half life in Sprague-Dawley rat at 5 mg/kg, iv after 0.08 to 24 hrs by LC-MS/MS method. The format is ADME, organism-based. Conditions: in vivo. Summed up: as §1
The nature of data set [9]: Tmax in Sprague-Dawley rat at 10 mg/kg, po after 0.25 to 24 hrs by LC-MS/MS method. The format is ADME, organism-based. Particulars: in vivo. In outline:
(§2)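 Male Sprague Dawley rats, 7–8 weeks old, n=4, fasted 16 h. Free base given at 10 mg/kg po as a corn oil suspension (5 mL/kg); a 5 mg/kg iv arm used 10% ethanol/90% PEG400. Plasma sampled 0.25–24 h, acetonitrile-precipitated with internal standard, and measured by LC-MS/MS. Parameters derived by non-compartmental analysis.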

In data set [10] the test system is Rattus norvegicus. The data set can be described thus: AUC (0 to infinity) in Sprague-Dawley rat at 10 mg/kg, po after 0.25 to 24 hrs by LC-MS/MS method. Set-up: dose 10 mg/kg, route oral, time infinity. Conditions: in vivo. The format is ADME, organism-based. In outline:
as §1

The nature of data set [11]: Oral bioavailability in Sprague-Dawley rat at 10 mg/kg after 0.25 to 24 hrs by LC-MS/MS method. Conditions: in vivo. It is filed as ADME, organism-based. In outline: as §2
Data set [12] has as its target Tyrosine-protein kinase JAK1 (Homo sapiens, UniProt P23458). The data set can be described thus: Inhibition of human JAK1 using GEEPLYWSFPAKKK as substrate after 40 mins in presence of [gamma-33P-ATP] by scintillation counting method.
The target of data set [13] is T1, Tyrosine-protein kinase JAK2. As to the kind of experiment: Inhibition of human JAK2 using KTFCGTPEYLAPEVRREPRILSEEEQEMFRDFDYIADWC as substrate after 40 mins in presence of [gamma-33P-ATP] by scintillation counting method.

T1 sequence (O60674 whole entry): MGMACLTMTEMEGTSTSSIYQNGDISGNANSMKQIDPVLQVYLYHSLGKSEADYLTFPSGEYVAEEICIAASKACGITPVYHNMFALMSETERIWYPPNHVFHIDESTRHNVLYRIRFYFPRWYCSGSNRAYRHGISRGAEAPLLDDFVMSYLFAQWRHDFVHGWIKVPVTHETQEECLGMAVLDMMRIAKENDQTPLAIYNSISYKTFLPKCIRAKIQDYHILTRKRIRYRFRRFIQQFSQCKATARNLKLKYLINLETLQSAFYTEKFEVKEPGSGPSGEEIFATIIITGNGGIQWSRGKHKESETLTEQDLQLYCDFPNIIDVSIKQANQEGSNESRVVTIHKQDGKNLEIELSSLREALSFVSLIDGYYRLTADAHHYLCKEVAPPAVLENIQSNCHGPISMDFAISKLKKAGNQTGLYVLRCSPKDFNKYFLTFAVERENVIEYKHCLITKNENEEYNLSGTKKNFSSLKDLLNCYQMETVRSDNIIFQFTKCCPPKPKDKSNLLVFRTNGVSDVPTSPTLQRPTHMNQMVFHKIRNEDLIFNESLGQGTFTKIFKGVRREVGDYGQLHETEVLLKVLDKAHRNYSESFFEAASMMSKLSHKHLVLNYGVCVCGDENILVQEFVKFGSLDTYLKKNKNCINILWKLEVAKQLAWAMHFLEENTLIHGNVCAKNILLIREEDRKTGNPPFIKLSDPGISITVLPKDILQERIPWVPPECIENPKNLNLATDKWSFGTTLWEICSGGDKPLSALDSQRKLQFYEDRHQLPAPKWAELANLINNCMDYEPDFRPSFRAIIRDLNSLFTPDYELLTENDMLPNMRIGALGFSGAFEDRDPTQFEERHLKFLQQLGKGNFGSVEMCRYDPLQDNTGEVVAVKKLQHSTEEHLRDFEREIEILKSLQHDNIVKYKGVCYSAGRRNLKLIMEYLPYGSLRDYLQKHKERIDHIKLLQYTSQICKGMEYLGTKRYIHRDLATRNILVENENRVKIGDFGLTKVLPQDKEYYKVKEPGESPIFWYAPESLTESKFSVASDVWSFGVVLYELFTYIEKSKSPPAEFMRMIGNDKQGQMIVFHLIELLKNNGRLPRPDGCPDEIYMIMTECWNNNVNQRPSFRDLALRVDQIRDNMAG
Voltage-gated inwardly rectifying potassium channel KCNH2, sequence (Q12809 whole entry): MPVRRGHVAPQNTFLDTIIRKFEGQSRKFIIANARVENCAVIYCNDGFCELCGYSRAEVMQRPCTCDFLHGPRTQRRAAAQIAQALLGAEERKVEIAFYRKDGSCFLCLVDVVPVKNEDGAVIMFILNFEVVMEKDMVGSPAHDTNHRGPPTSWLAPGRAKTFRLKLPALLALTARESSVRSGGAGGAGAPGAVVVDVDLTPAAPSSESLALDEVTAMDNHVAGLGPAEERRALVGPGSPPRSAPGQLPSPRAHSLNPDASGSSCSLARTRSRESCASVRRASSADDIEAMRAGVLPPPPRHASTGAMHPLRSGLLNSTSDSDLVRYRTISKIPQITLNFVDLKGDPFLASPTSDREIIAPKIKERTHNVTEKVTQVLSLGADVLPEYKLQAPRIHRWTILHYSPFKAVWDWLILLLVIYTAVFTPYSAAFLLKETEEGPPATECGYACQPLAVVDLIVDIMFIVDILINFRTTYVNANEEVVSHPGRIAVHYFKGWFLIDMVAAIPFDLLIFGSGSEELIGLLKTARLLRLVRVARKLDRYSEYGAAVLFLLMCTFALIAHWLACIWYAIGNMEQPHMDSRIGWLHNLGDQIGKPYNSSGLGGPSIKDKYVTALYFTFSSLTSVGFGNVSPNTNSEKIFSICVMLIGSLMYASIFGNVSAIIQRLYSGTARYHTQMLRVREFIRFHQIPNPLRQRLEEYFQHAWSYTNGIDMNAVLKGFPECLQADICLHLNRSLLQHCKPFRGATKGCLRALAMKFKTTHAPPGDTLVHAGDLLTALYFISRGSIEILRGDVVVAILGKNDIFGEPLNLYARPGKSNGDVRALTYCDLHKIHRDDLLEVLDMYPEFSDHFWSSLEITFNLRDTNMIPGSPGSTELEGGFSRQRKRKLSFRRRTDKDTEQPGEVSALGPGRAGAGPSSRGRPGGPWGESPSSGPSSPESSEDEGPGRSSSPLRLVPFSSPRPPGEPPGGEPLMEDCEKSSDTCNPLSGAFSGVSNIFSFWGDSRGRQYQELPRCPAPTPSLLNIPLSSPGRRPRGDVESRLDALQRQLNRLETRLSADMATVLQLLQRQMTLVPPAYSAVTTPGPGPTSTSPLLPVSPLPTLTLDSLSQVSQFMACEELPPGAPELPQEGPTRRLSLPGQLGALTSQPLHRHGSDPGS
Tyrosine-protein kinase JAK1, sequence (P23458 whole entry): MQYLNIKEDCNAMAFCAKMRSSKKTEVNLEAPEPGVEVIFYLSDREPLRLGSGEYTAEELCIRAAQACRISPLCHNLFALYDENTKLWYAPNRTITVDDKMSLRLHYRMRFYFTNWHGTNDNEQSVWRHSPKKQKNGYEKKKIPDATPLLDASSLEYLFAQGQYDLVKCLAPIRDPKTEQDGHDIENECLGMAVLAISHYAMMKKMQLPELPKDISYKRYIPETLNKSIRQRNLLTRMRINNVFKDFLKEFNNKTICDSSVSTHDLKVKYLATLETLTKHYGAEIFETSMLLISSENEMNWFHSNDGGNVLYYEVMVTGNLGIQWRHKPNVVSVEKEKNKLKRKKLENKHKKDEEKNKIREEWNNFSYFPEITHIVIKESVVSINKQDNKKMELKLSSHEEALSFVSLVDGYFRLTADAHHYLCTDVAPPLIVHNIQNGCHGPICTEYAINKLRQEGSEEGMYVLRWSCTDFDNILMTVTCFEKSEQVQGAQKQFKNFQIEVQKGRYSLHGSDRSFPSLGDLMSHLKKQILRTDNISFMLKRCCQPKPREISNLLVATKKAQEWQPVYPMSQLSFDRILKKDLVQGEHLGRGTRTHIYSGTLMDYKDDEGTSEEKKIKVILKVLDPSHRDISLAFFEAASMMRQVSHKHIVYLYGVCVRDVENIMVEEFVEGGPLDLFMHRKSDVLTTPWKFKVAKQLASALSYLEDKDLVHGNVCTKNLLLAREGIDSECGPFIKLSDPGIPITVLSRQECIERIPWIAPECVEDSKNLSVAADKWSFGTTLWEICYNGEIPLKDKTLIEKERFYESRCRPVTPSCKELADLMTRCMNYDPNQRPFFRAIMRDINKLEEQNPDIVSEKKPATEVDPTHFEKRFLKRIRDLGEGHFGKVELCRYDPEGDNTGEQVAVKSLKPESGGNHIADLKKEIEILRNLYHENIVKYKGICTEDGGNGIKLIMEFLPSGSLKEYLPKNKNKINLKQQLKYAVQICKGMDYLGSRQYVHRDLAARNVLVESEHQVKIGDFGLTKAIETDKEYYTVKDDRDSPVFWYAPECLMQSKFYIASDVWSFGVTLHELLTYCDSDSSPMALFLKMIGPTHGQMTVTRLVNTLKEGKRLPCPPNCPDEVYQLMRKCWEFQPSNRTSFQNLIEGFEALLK

Consider `CN(c1ncnc2[nH]ccc12)[C@H]1CN(C(=O)CC#N)CC12CC2`, for which the figures for the AUCt in the data set on Rattus norvegicus [1] and with Rattus norvegicus [3] were 900 ng·h/mL and 1900 ng·h/mL, respectively. The MRT is 1.1 h in [2] and 3.1 h in data set [7]. The 50% inhibitory concentration (IC50) in data set [4] stood at 120 µM. In addition, the highest level in [5] (Cmax) was 1000 ng/mL. Also, the inhibition at 10 µM in [6] was found to be 90%. In data set [8], this compound had a half-life of 1.2 h. The Tmax in data set [9] was determined as 0.3 h. Moreover, the exposure (AUC) in the data set with Rattus norvegicus [10] is 2100 ng·h/mL. In addition, the bioavailability in [11] is 110%.

For the compound `CCS(=O)(=O)N1C[C@H](N(C)c2ncnc3[nH]ccc23)C2(CC2)C1`, the IC50 in data set [12] was 0.0072 µM; in data set [13], 0.18 µM.

For orientation: MRT means the average time that molecules of a dose stay in the body. In general, IC50 refers to the concentration at which inhibition is half-maximal. What is called Cmax is the maximum level reached in the sampled fluid or tissue. One may read the inhibition as the share of the control response that was lost under treatment. One may read the half-life as the time in which the quantity being followed falls by half. Usually Tmax stands for the time from dosing to the highest level. One may read the AUC as the area under the concentration-time curve, a measure of exposure. Read a low AUC as low exposure.
